A selection: hits, their analogues and other compounds. The true share with any hit is near 1.3%.
Fam108B counter = mouse Fam108B serine hydrolase inhibitors, primary screen, counter-screen for RBBP9 inhibitor project, biochemical, fluorescence polarization | actives 0.33% (n = 300,000) | inhibition, % at 9.51 µM | AID 1947, 2009 | recombinant Fam108B, FP-Rh probe fluorescence polarization;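 active = inhibition above the screen mean inhibition plus 3 SD, computed separately per campaign, cut at about 18% in these data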;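 also: inhibitors lower polarization as less probe binds the enzyme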
PME-1 primary = PME-1 inhibitors via competitive probe labeling, primary screen, biochemical, fluorescence polarization, FP-Rh probe, HTS | Protein phosphatase methylesterase 1 (Homo sapiens), Q9Y570 | recombinant PME-1 | inhibition, % at 5.9 µM | actives 0.53% (n = 320,000);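 active = inhibition above the campaign mean of all compounds plus 3 SD, cut at about 26% in these data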;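 also: competitive labeling of PME-1 active site by serine hydrolase directed probe; 0% = PME-1 with DMSO and 100% = wells lacking PME-1 enzyme; inhibitors block probe labeling so polarization falls and inhibition rises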
Target sequence (Q9Y570 whole entry, looked up): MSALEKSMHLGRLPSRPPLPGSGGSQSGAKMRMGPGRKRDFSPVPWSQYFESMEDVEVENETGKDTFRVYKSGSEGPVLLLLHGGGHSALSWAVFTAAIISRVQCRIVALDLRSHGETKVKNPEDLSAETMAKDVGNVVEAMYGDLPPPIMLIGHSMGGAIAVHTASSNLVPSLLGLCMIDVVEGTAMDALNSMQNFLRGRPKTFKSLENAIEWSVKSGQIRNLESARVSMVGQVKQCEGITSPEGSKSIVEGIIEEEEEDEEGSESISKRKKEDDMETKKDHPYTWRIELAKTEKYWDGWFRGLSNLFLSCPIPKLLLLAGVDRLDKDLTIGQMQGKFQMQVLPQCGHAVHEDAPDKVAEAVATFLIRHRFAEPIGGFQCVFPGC
PAD4 FP inh = human PAD4 inhibitors, primary screen, biochemical, fluorescence polarization, 1536-well format; AID 485272, 2010; Protein-arginine deiminase type-4 (Homo sapiens), Q9UM07; recombinant PAD4, RCA probe fluorescence polarization; inhibition, % at 6.36 µM; actives 0.41% (n = 330,000);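 active = percent inhibition above a cutoff equal to the mean of all tested compounds plus 3 SD, cut at about 15% in these data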;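 also: 0% = PAD4 with RCA probe and DMSO and 100% = probe without PAD4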
RBBP9 inhibitor = human RBBP9 inhibitors, primary screen, biochemical, fluorescence polarization, FP-Rh probe, HTS. Serine hydrolase RBBP9 (Homo sapiens), O75884. recombinant RBBP9. inhibition, % at 7.94 µM. actives 0.2% (n = 220,000). AID 1515, 2009;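 active = inhibition above the campaign mean of all tested compounds plus 3 SD, cut at about 14% in these data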;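 also: plate controls were DMSO wells with RBBP9 for no effect and wells lacking RBBP9 protein for full effect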
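Measured by: FP readout at 525/598 nm; material: recombinant human RBBP9; also added: Serine-hydrolase probe FP-Rh, 375 nM pre-mixing; medium: Tris buffer pH 8.0, NaCl, Pluronic; replication: one well per compound; doses: one concentration, 7.94 µM nominal, 0.794% DMSO; timing: preincubation 30 min plus labeling 45 min at 25 °C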
LYPLA1 inh = LYPLA1 inhibitors, primary screen, counter-screen for PME1 inhibitor project, biochemical, fluorescence polarization, FP-Rh probe ABPP | recombinant LYPLA1 | inhibition, % at 5.9 µM | actives 0.16% (n = 320,000);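 active = inhibition above the mean of all tested compounds plus 3 SD, set per campaign, cut at about 14% in these data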;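 also: inhibitors block serine hydrolase probe labeling of LYPLA1 so polarization falls; 0% = enzyme with DMSO and 100% = wells lacking LYPLA1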
LYPLA2 inh = LYPLA2 inhibitors, primary screen, counter-screen for PME1 inhibitor project, biochemical, fluorescence polarization, FP-Rh probe ABPP; actives 0.38% (n = 320,000); AID 2177, 2009; Acyl-protein thioesterase 2 (Homo sapiens), O95372; recombinant LYPLA2; inhibition, % at 5.9 µM;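 active = inhibition above the screen-wide mean plus 3 SD, limit set per campaign, cut at about 26% in these data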;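 also: 0% = LYPLA2 with DMSO and 100% = wells lacking LYPLA2 enzyme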
LYPLA2 conf = LYPLA2 inhibitors, retest, confirmation, counter-screen for PME1 inhibitor project, biochemical, fluorescence polarization, FP-Rh probe ABPP; actives 72% (n = 1,100); AID 2232, 2010; recombinant LYPLA2; shares compounds with LYPLA2 inh; inhibition, % at 5.9 µM;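 active = mean inhibition across replicates above the hit cutoff set in the primary screen, cut at about 26% in these data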;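 also: blocked labeling of the enzyme by serine hydrolase FP-Rh probe lowers polarization; 0% = enzyme with DMSO and 100% = wells lacking LYPLA2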
LYPLA2 gel ABPP = LYPLA2 inhibitors in proteome, late-stage follow-up, gel-based competitive ABPP, fluorescence, assay provider. shares compounds with LYPLA2 inh. rhLYPLA2 in mouse brain proteome, gel ABPP FP-Rh. inhibition, % at 20 µM. actives 30% (n = 150). AID 652029, 2013;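 active = inhibition of LYPLA2 enzyme probe labeling above about 50%, limit read from the data; inactive = inhibition below that limit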;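 also: loss of FP-Rh probe labeling of the LYPLA2 gel band measured as band density; 0% = DMSO only control band and 100% = blank gel background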
The depositor's hits bear a star; · = not tested or not shown.

SMILES	Fam108B counter	PME-1 primary	PAD4 FP inh	RBBP9 inhibitor	LYPLA1 inh	LYPLA2 inh	LYPLA2 conf	others
CSc1cccc(CN2CCC(Oc3ccc(C(=O)N4CCCCC4)cc3)CC2)c1	-1	4	8	·	4	31*	9
CC(C)=CCC/C(C)=C/CNC(=O)C[C@H]1C[C@H](C(=O)N(C(C)C)C(C)C)[C@@]2(C)c3[nH]c4cc(CCC(=O)N(C)C)ccc4c3CCN2C1=O	·	·	4	·	·	·	·
O=[N+]([O-])c1ccc(Oc2cccc(Br)c2)c2ccncc12	6	10	-5	4	11	81*	79*	LYPLA2 gel ABPP=57*
c1ccc(CSc2nnc(-c3ccco3)n2Cc2ccco2)cc1	-2	4	3	-10	3	6	·
Cc1ccc(OCCOC(=O)c2cc(S(=O)(=O)N3CCCCC3)ccc2N2CCOCC2)cc1	·	8	6	·	-1	29*	31*
CCCS(=O)(=O)N1CCN(Cc2c[nH]c3ccccc23)CC1	-5	-4	-2	5	-4	3	·
CCCCOc1ccc(CSc2nc(C)[nH]c2[N+](=O)[O-])cc1[N+](=O)[O-]	3	-1	9	-7	11	50*	54*	LYPLA2 gel ABPP=20
COc1ccc(-c2cc(C(=O)Nc3c(C)nn(Cc4ccccc4)c3C)no2)cc1	-3	-2	3	-6	0	7	·
COC(=O)C1=C(CS(=O)(=O)c2ccccc2)NC(=O)NC1c1ccc(OC)c(OC)c1 (stereo not drawn)	0	-4	-1	·	-2	32*	-1
CCCOc1ccc(C(=O)NNC(=S)NC(=O)c2ccccc2[N+](=O)[O-])cc1	-5	-5	0	·	-1	27*	29*
CC(=O)N(C)C1=C(N2CCOCC2)C(=O)c2ccccc2C1=O	-1	0	-18	9	-1	2	·
COc1ccc(C2=NS(=O)(=O)N(C)C(C(=O)N3CCCCC3)=C2)cc1OC	-1	0	2	·	-4	-6	·
Cc1ccc(NC(=O)CN2C(=O)S/C(=C\c3cc(C)n(-c4ccc(C(=O)O)cc4)c3C)C2=O)cc1	3	1	-1	-6	-5	42*	43*
COc1ccc(N2C(=O)CC(N3CCN(c4ccc(C(=O)c5cccnc5)cc4)CC3)C2=O)cc1 (stereo not drawn)	0	-4	-2	-4	6	23	·
COc1ccc2ccccc2c1/C=N/NC(=S)Nc1cc(S(=O)(=O)N2CCOCC2)ccc1N1CCOCC1	-4	-3	3	-1	-4	-12	·
COc1ccc(-c2noc(CCC(=O)N3CCN(c4cccc(C(F)(F)F)c4)CC3)n2)cc1	1	1	-4	-6	5	69*	67*	LYPLA2 gel ABPP=70*
Cc1noc(C)c1C(=O)N1CCCC(N2CCN(c3cccc(C(F)(F)F)c3)CC2)C1 (stereo not drawn)	2	6	2	·	3	30*	24
COc1ccc(Cl)cc1NC(=O)C(C)Sc1n[nH]c(N)n1 (stereo not drawn)	-4	4	3	1	2	8	·
Cc1ccccc1Sc1ccc([N+](=O)[O-])cn1	0	-4	5	·	4	34*	31*
CC(C)(C)n1ncc2c(=O)n(CC(=O)N3CCCCCC3)cnc21	1	0	0	-3	2	29*	2
